# Measurements as given in ChEMBL document CHEMBL1125391, “Syntheses and thymidylate synthase inhibitory activity of the poly-gamma-glutamyl conjugates of N-[5-[N-(3,4-dihydro-2-methyl-4-oxoquinazolin-6-ylmethyl)-N-methylamino ]-2-thenoyl]-L-glutamic acid (ICI D1694) and other quinazoline antifolates” (J Med Chem, 1992).
# Tests used:
# [1] = biological target: Thymidylate synthase (Mus musculus) (UniProt P07607); assay: Compound was evaluated for fold increase in Thymidylate synthase (TS) inhibition; assay type: functional
# Thymidylate synthase [2] = biological target: T1, Thymidylate synthase (Mus musculus, UniProt P07607); assay: Inhibition of thymidylate synthase, partially purified from L1210 mouse leukemia cells overexpressing TS; assay type: cell-free; details: read-out: Ki app
# Method in brief: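 Enzyme partially purified from L1210 mouse leukemia cells that overproduce TS through TS gene amplification. Assayed by the previously described method with (±)-5,10-methylenetetrahydrofolic acid at 200 μM. Apparent Ki was calculated with the Goldstein equation for tight-binding inhibitors.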
# Thymidylate synthase [3] = biological target: T1, Thymidylate synthase; assay: Compound was evaluated for inhibition of thymidylate synthase, partially purified from L1210 mouse leukemia cells that overproduce thymidylate synthase due to amplification of TS gene; details: read-out: Ki app
# T1 sequence (P07607 whole entry): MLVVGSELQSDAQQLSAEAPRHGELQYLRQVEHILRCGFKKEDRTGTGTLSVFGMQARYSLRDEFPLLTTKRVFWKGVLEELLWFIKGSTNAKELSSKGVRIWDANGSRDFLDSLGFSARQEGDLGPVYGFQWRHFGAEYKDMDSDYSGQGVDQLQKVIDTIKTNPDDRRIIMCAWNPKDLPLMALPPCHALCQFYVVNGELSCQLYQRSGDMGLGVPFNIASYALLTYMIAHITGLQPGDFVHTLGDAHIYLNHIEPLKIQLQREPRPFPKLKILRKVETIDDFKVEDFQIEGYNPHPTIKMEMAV
# Chain of Thymidylate synthase (Mus musculus) (P07607 whole entry, looked up): as the sequence (P07607 whole entry) above
SMILES,Fold increase [1],Ki (Thymidylate synthase [2]) [nM],Ki (Thymidylate synthase [3]) [nM]
Cc1nc(O)c2cc(CN(C)c3ccc(C(=O)N[C@@H](CCC(=O)N[C@@H](CCC(=O)N[C@@H](CCC(=O)N[C@@H](CCC(=O)N[C@@H](CCC(=O)O)C(=O)O)C(=O)O)C(=O)O)C(=O)O)C(=O)O)s3)ccc2n1,110,–,–
C#CCN(Cc1ccc2nc(C)nc(O)c2c1)c1ccc(C(=O)N[C@@H](CCC(=O)N[C@@H](CCC(=O)O)C(=O)O)C(=O)O)c(F)c1,18,0.59,–
Cc1nc2ccc(CN(C)c3ccc(C(=O)N[C@@H](CCC(=O)N[C@@H](CCC(=O)N[C@@H](CCC(=O)O)C(=O)O)C(=O)O)C(=O)O)s3)cc2c(=O)[nH]1,–,7.52,–
Cc1nc2ccc(CN(C)c3ccc(C(=O)N[C@@H](CCC(=O)N[C@@H](CCC(=O)N[C@@H](CCC(=O)N[C@@H](CCC(=O)N[C@@H](CCC(=O)O)C(=O)O)C(=O)O)C(=O)O)C(=O)O)C(=O)O)s3)cc2c(=O)[nH]1,–,3.79,–
Cc1nc(O)c2cc(CN(C)c3ccc(C(=O)N[C@@H](CCC(=O)N[C@@H](CCC(=O)N[C@@H](CCC(=O)N[C@@H](CCC(=O)O)C(=O)O)C(=O)O)C(=O)O)C(=O)O)s3)ccc2n1,89,4.69,–
C#CCN(Cc1ccc2nc(C)[nH]c(=O)c2c1)c1ccc(C(=O)N[C@@H](CCC(=O)O)C(=O)O)c(F)c1,–,10.4,–
Cc1nc2ccc(CN(C)c3ccc(C(=O)N[C@@H](CCC(=O)N[C@@H](CCC(=O)N[C@@H](CCC(=O)N[C@@H](CCC(=O)N[C@@H](CCC(=O)N[C@@H](CCC(=O)O)C(=O)O)C(=O)O)C(=O)O)C(=O)O)C(=O)O)C(=O)O)s3)cc2c(=O)[nH]1,–,3.7,–
Cc1nc(O)c2cc(CN(C)c3ccc(C(=O)N[C@@H](CCC(=O)N[C@@H](CCC(=O)O)C(=O)O)C(=O)O)s3)ccc2n1,17,–,–
Cc1nc(O)c2cc(CN(C)c3ccc(C(=O)N[C@@H](CCC(=O)N[C@@H](CCC(=O)N[C@@H](CCC(=O)O)C(=O)O)C(=O)O)C(=O)O)s3)ccc2n1,56,–,–
Cc1nc2ccc(CN(C)c3ccc(C(=O)N[C@@H](CCC(=O)N[C@@H](CCC(=O)O)C(=O)O)C(=O)O)s3)cc2c(=O)[nH]1,–,24,–
C#CCN(Cc1ccc2nc(C)cc(Cl)c2c1)c1ccc(C(=O)N[C@@H](CCC(=O)O)C(=O)O)c(F)c1,–,63.7,–
Cc1nc2ccc(CN(C)c3ccc(C(=O)N[C@@H](CCC(=O)O)C(=O)O)s3)cc2c(=O)[nH]1 [RALTITREXED],–,–,418
Cc1nc(O)c2cc(CN(C)c3ccc(C(=O)N[C@@H](CCC(=O)N[C@@H](CCC(=O)N[C@@H](CCC(=O)N[C@@H](CCC(=O)N[C@@H](CCC(=O)N[C@@H](CCC(=O)O)C(=O)O)C(=O)O)C(=O)O)C(=O)O)C(=O)O)C(=O)O)s3)ccc2n1,112,–,–
C#CCN(Cc1ccc2nc(C)cc(Cl)c2c1)c1ccc(C(=O)N[C@@H](CCC(=O)N[C@@H](CCC(=O)N[C@@H](CCC(=O)O)C(=O)O)C(=O)O)C(=O)O)c(F)c1,64,1,–
